MEX-5 binding: C. elegans MEX-5 TCR-2 RNA binding activity | Q9XUB2 | MEX-5/FITC-TCR2 RNA binding, fluorescence polarization; stronger effect = lower value | activity score (negative = inhibition of binding), % at 10 µM | 300,000 tested, 0.38% active;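 active = inhibition past about -25% in most replicates, and total fluorescence under double the plate's negative control median, limit read from the data; inconclusive = replicates evenly split on the limit, or fluorescence at least double controls; inactive = too little inhibition in most replicates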
Runt-CBFb FRET: inhibitors of human RUNX1 Runt domain binding to CBFb. Cerulean-Runt/Venus-CBFb FRET ratio 530/480, 1 h. inhibition, % at 20 µM. 220,000 tested, 0.46% active;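 active = inhibition over about 50% at 20 µM in the single-dose screen, limit read from the data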
Target sequence (Q01196 whole entry, looked up, the tested form may be a part): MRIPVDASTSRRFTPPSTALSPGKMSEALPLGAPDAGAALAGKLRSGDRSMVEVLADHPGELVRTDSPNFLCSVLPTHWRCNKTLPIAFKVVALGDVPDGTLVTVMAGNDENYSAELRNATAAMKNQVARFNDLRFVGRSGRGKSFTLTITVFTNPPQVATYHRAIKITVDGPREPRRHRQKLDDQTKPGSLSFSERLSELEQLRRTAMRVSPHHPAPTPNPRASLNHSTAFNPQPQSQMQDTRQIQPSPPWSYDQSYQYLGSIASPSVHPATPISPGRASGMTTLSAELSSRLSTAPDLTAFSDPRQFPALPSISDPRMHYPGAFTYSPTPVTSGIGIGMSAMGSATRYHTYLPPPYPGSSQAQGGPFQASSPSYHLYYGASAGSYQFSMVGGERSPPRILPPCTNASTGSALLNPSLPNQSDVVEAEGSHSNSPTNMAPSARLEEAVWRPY
Target sequence (Q13951 whole entry, looked up, the tested form may be a part): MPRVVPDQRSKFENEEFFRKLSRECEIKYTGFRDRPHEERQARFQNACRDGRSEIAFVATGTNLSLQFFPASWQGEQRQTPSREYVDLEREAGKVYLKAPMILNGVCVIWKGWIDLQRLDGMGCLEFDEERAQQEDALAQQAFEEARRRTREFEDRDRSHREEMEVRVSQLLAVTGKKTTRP
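System: Cerulean-labeled Runt domain protein | Quantity: 100 nM of each labeled protein | Schedule: 1 h compound exposure, room temperature | Detection: Fluorescence energy transfer, 422 nm excitation, 530/480 nm emission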
RanGTP-Imp inh: inhibitors of RanGTP-importin-beta interaction, primary screen, biochemical, FRET, CFP-Ran, YFP-importin-beta, homogeneous; inhibition, % (no concentration beside the values); AID 2216; 300,000 tested, 1.1% active; cell-free CFP-Ran/YFP-importin-beta FRET ratio;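 active = more than half of the replicate wells show a fall in the fluorescence ratio signal beyond about 16%, limit read from the data, passing the limit was not always enough; inconclusive = exactly half of the replicate wells pass the set limit; inactive = fewer than half of replicates pass the limit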
Runt-SMMHC FRET: inhibitors of human RUNX1 Runt domain binding to CBFb-SMMHC. inhibition, % at 20 µM. Q01196+Q13951. AID 1434. Cerulean-Runt/Venus-CBFb-SMMHC FRET ratio 530/480, 1 h. 220,000 tested, 0.74% active;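 active = mean inhibition across duplicate retests at 20 µM reaching about 50%, limit read from the data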;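 note: inhibitors lower the FRET ratio by blocking Runt binding to CBFb-SMMHC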
KLK7 zymogen act: activates the human kallikrein-7 zymogen | P49862 | purified proKLK7, EDANS-DABCYL substrate fluorescence; 100% is mature enzyme control, 0% vehicle | activation, % at 7 µM | 370,000 tested, 0.9% active;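 active = activation above the mean of all tested compounds plus 3 SD, computed per campaign excluding outliers beyond control limits, cut at about 13% in these data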
Numbers stand for hits; . = inactive; ? = inconclusive; / = not tested or not shown. In the library only some 2.1% were active in any assay of this set; here they are far more common.

SMILES	MEX-5 binding	Runt-CBFb FRET	RanGTP-Imp inh	Runt-SMMHC FRET	KLK7 zymogen act
CS(=O)(=O)Oc1ccc2c(c1)O/C(=C\c1cccc([N+](=O)[O-])c1)C2=O	.	/	.	/	.
Cc1cc2c(cc1C)N(C(=O)CCl)CCN2C(=O)CCl	/	/	/	/	.
O=C(Nc1nc2c(s1)CN(Cc1ccccc1)CC2)C1CCCC1	.	53	.	118	.
Nc1c(C(=O)NCc2ccco2)c2nc3ccccc3nc2n1CCc1ccccc1	.	.	55.6	76.0	.
CCN(Cc1ccc2c(c1)OCO2)C(=O)CSc1nc(C)nc2sc(C)c(C)c12	/	/	/	/	.
Cc1ccc(C(=O)N/C(=C\c2ccc(-c3ccccc3[N+](=O)[O-])o2)C(=O)NCCCN(C)C)cc1	-26.6	/	.	/	.
COc1cccc(C2C(C#N)=C(N)Oc3cc(N)ccc32)c1OC (configuration not stated)	.	72.0	105.2	100.2	.
CC1(Oc2ccc(CC#N)cc2)CCN(Cc2ccc(-n3ccnc3)cc2)C1 (configuration not stated)	/	/	/	/	.
O=c1ccc2cc3c([nH]c4ccc(Br)cc43)oc-2c1O	-79.0	.	.	.	.
COC(=O)c1ccc(Oc2c(C(F)(F)F)oc3c(CN4CCN(C)CC4)c(O)ccc3c2=O)cc1	.	.	39	.	.
Cc1cc(/C=C2\SC(=S)N(Cc3ccco3)C2=O)c(C)n1-c1ccccc1	.	.	21	.	.
COC(=O)c1cc(NC(=O)c2cccs2)ccc1N1CCOCC1	.	/	.	/	.
Cc1ccn2cc(-c3ccc(O)c(O)c3)nc2c1	-46	/	.	/	.
CCCCn1c(N)c(NCC)c(=O)[nH]c1=O	/	.	/	70	.
Nc1cccc2c1C(=O)N(c1ccccc1)C2=O	-26	/	.	/	.
CCc1ccc(NC(=O)COc2ccc(/C=C(/C#N)c3nc4ccccc4[nH]3)cc2OC)cc1	.	.	.	.	.
Cc1ccc(-c2ccc(C3C(C#N)=C(N)Oc4n[nH]c(C)c43)o2)cc1 (configuration not stated)	.	.	39.3	.	.
CCOc1cc(/C=C(\C#N)c2nc3ccccc3[nH]2)ccc1OC(C)C(=O)O (configuration not stated)	-30	/	.	/	.
COc1cc2c(cc1OC)CC(=O)N(C)CC2	.	.	.	.	.
Cn1c(SCCc2ccccc2)nnc1-c1ccco1	/	/	/	/	.
Clc1ccc(CN2CCCCCC2)cc1	.	/	.	/	.
CCCCC(=O)Nc1cccc(NC(=O)c2ccc(Br)o2)c1	.	.	38	.	.
O=C(NCCc1ccccc1)c1ccc2nc(-c3ccco3)c(-c3ccco3)nc2c1	.	.	39.3	.	/
Cc1ccccc1NC(=O)C(C)OC(=O)CNS(=O)(=O)c1ccc(C#N)cc1 (configuration not stated)	.	/	.	/	.
Nc1c(/C=C2\C=Nc3ccccc32)c(=O)nc2sc(CC(=O)N3CCOCC3)nn12	.	/	20	/	.
SMILES	MEX-5 binding	Runt-CBFb FRET	RanGTP-Imp inh	Runt-SMMHC FRET	KLK7 zymogen act
Nc1ccc(-c2nc3ccccc3s2)cn1	.	/	.	/	.
COc1cc(OC)c(C2CC(=O)N3CN(c4ccc(C)cc4)CSC3=C2C#N)cc1OC (configuration not stated)	.	101.3	.	100.8	.
CC(=O)c1ccc(NS(=O)(=O)c2ccc(N/C=C/C(=O)c3ccc(F)cc3)cc2)cc1	.	.	.	.	.
COc1ccc(C2=NN(c3ccc(C=O)cc3)C(c3ccccc3)C2)cc1 (configuration not stated)	.	/	31	/	/
CCOC(=O)Cc1csc(/N=C/c2c(O)n(-c3ccc(C)c(C)c3)c(=O)c3ccccc23)n1	.	.	.	61.6	.
COc1cc2cc(Oc3ccc4ccc(=O)oc4c3)c(=O)oc2cc1OC(C)=O	.	.	?	.	.
CCOC(=O)N1CCN(C(=O)c2cccn3c(=O)c4cc(Br)ccc4nc23)CC1	.	.	.	.	.
CCN1CCc2c(sc(NC(=O)CN3C(=O)c4ccccc4C3=O)c2C(N)=O)C1	.	61.8	.	102.0	.
COc1ccc2[nH]cc(CCNC(=O)/C=C/[C@H]3O[C@@H](n4cnc5c(NC(=O)c6ccccc6)ncnc54)[C@H](O)[C@@H]3O)c2c1	/	/	/	/	.
NS(=O)(=O)c1ccc(N/N=C/c2ccc(O)c(O)c2O)c([N+](=O)[O-])c1	/	.	/	65	.
N#Cc1sc2nc(-c3ccccc3)cc(-c3ccco3)c2c1N	.	.	.	.	.
COc1cccc2c1nc(C)c1cc(C)oc12	.	.	33	.	.
Nn1cnc2c(c1=O)C1(CCCCC1)Cc1ccccc1-2	.	.	26.0	.	.
COc1cccc(CNc2nc3cc(-c4cccc(Cl)c4)sc3c(=O)n2C)c1	/	/	/	/	.
Cc1cc(/C=C2\SC(=S)N(C)C2=O)c(C)n1-c1cccc(O)c1	.	.	36	.	.
N#Cc1cc2c(=O)n3ccccc3nc2n(-c2ccc(Cl)cc2)c1=O	.	.	/	90	.
Cc1ccc2c(c1)-c1ccccc1S(=O)(=O)N2	.	.	.	.	.
O=C(Cc1nc2ccccc2[nH]1)NCc1ccco1	.	.	35	.	.
O=C(N/N=C/c1cc(Cl)cc([N+](=O)[O-])c1O)c1ccccc1NS(=O)(=O)c1cccs1	-47	.	.	.	.
O=C(Nc1ccccc1F)c1ccc(CN2CCc3ccccc3C2)cc1	.	/	?	/	.
NC(=O)c1c(NC(=O)Cc2ccccc2)sc2c1CCN(Cc1ccccc1)C2	.	/	134.0	/	.
O=C(N(c1ccccc1)c1ccccc1)N(c1ccccc1)c1ccccc1	.	.	.	.	.
CCOC(=O)C1=C(C)NC2=C(C(=O)CC(C)(C)C2)C1c1cccc(C)n1 (configuration not stated)	.	.	?	88	.
O=C(NCc1ccncc1)[C@@H]1CCCN1C(=O)[C@H]1CCCN1C(=O)c1cccc2ccccc12	/	/	/	/	.
CCOC(=O)c1c(N)n(-c2ccc(N)cc2)c2nc3ccccc3nc12	.	.	.	.	.
COC(/C=C/Nc1ccc(Cl)cc1)=C(C#N)C#N	.	.	27	.	.
Cc1c(C(=O)O)sc2nc(-c3cccs3)cc(C(F)(F)F)c12	.	/	.	/	.
CC(C)C[C@H]1COc2cc(Br)ccc2S(=O)(=O)N1Cc1cn(Cc2ccco2)nn1	/	/	/	/	.
CN(C)S(=O)(=O)c1cccc(C(=O)N/N=C\c2ccccc2)c1	/	/	/	/	.
CC(C)(C)c1nnc(SCC(=O)Nc2ccc(N3CCCCC3)cc2)n1N	/	/	/	/	.

Compound activity deposited in PubChem by several laboratories.
